Active and inactive are the calls of the source. The calls are words filed in the database; no cut-off is given here.
Experiments:
A549 [1] = assay: Inhibition of human NF-kappaB in TNF-alpha-stimulated A549 cells assessed as secreted alkaline phosphatase level at 1 uM after 18 hrs; type: cell-based
How it was run: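 The A549 NF-κB–SEAP reporter line was given TNF-α (10 ng/mL) plus compound at a single concentration, with dexamethasone as positive control. Supernatant SEAP was read 18 h later by chemiluminescence. Results are expressed as % inhibition relative to TNF-α alone, mean ± standard deviation, n = 3.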

[2] = system: Radical scavenging activity; assay: Antioxidant activity assessed as DPPH radical scavenging activity by UV-visible spectrophotometry; type: functional
How it was run: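 DPPH stock at 0.625 mM in 50% acetone, stored at 4 °C in the dark; diluted daily to a 0.208 mM working solution. Samples in 50% acetone were mixed 1:1 with working DPPH, giving 0.104 mM DPPH initially. Mixtures were vortexed and read immediately at 515 nm against a 50% acetone blank, and remaining DPPH was calculated.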

A549 [3] = assay: Cytotoxicity against human A549 cells after 2 hrs by MTS assay; type: cell-based; details: a549, 18 h, in the assay text read “18 hrs” for “2 hrs”
How it was run: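 A549SN cells were plated at 1 × 10⁴ per well and held 24 h at 37 °C, then treated in duplicate for 18 h alongside vehicle and medium-only controls. Viability was read by MTS: formazan absorbance at 490 nm after 2 h, with the media-only background subtracted.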

[4] = Inhibition of human NF-kappaB in TNF-alpha-stimulated A549 cells assessed as secreted alkaline phosphatase level after 18 hrs; type: cell-based; details: A549, 18 h
How it was run: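 Type II-like A549 cells stably carrying an NF-κB response element–SEAP reporter were plated overnight at 6 × 10⁴ cells/well. They were then stimulated with human recombinant TNF-α (10 ng/mL) together with compound. After 18 h, supernatant SEAP was measured by chemiluminescence and normalized to lysate total protein (BCA). IC50 came from dose–response curves, n = 3 separate experiments.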

Row | Structure (SMILES) | Activity (A549 [1]) | Activity [2] | Activity (A549 [3]) | IC50 [4] [nM]
1 | NCCNC(=O)[C@]1(O)C[C@@H](O)[C@@H](O)[C@H](O)C1 | Active |  |  | 
2 | O=C(O)[C@]1(O)C[C@@H](O)[C@@H](O)[C@H](O)C1 [QUINIC ACID] |  | inactive | Not Active | 
3 | O=C(O)/C=C/c1ccc(O)c(O)c1 |  | Active |  | 
4 | CCCNC(=O)[C@]1(O)C[C@@H](O)[C@@H](O)[C@H](O)C1 | Active | inactive | Not Active | 2830
5 | CC(=O)O[C@@H]1C[C@](OC(C)=O)(C(=O)O)C[C@@H](OC(C)=O)[C@H]1OC(C)=O | inactive |  |  | 
6 | CC(C)(C)OC(=O)NCCNC(=O)[C@]1(O)C[C@@H](O)[C@@H](O)[C@H](O)C1 | Active |  |  | 
7 | O=C(/C=C/c1ccc(O)c(O)c1)O[C@@H]1C[C@](O)(C(=O)O)C[C@@H](O)[C@H]1O |  | Active |  | 
8 | O=C1O[C@H]([C@@H](O)CO)C(O)=C1O |  | Active |  | 
9 | CC(C)NC(=O)[C@]1(O)C[C@@H](O)[C@@H](O)[C@H](O)C1 | Active |  |  | 
